From ChEMBL document CHEMBL1139439, “Folate-synthesizing enzyme system as target for development of inhibitors and inhibitor combinations against Candida albicans-synthesis and biological activity of new 2,4-diaminopyrimidines and 4'-substituted 4-aminodiphenyl sulfones” (J Med Chem, 2004)
One block for each compound: values may come before it.

Assays:
Dihydrofolate reductase [1] = target: T1, Dihydrofolate reductase (Candida albicans, UniProt P22906); assay: Inhibitory activity against cell free dihydrofolate reductase (DHFR) from Candida albicans; conditions: read-out: I50
T1 sequence (P22906 whole entry): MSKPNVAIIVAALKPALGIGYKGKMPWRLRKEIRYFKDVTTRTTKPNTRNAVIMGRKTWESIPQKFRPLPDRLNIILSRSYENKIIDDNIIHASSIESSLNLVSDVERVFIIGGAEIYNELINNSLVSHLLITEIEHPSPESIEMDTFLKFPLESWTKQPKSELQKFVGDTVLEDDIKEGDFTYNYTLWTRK

Dihydrofolate reductase [2] = target: T2, Dihydrofolate reductase (Rattus norvegicus, UniProt Q920D2); assay: Inhibitory activity against cell free dihydrofolate reductase (DHFR) from rat; conditions: for IC50: read-out: I50
T2 sequence (Q920D2 whole entry): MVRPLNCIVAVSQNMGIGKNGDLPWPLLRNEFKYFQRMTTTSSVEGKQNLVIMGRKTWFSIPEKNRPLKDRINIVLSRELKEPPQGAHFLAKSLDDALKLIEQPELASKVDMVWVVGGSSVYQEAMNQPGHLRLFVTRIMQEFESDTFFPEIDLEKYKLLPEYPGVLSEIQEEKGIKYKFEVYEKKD

[3] = Inhibitory activity against dihydropteroic acid synthase (SYN) from Mycobacterium lufu (DDS resistant); conditions: read-out: I50
[4] = target: T3, Dihydropteroate synthetase, putative (Plasmodium berghei str. ANKA, UniProt A0A113T0T6); assay: (§1) Inhibitory activity against dihydropteroic acid synthase (SYN) from Plasmodium berghei; conditions: read-out: I50
T3 sequence (A0A113T0T6 whole entry): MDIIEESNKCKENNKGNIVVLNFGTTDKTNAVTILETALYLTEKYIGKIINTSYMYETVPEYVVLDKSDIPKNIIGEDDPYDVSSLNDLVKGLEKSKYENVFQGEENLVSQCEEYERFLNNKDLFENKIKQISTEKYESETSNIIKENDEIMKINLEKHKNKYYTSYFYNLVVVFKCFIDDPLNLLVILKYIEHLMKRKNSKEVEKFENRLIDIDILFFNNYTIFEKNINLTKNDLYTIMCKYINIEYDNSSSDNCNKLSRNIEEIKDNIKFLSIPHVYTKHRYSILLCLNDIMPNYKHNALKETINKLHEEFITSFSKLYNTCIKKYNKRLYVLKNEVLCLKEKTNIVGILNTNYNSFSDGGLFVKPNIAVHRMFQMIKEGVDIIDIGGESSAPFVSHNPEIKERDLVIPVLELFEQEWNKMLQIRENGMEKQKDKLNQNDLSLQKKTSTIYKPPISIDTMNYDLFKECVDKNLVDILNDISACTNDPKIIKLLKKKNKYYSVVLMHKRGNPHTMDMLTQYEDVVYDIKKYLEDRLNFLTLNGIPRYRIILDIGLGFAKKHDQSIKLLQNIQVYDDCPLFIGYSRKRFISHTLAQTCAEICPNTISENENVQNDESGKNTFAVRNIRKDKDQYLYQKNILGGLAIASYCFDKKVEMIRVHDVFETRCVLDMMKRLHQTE

[5] = Inhibitory activity against dihydropteroic acid synthase (SYN) from Escherichia coli; conditions: read-out: I50
[6] = Inhibitory activity against dihydropteroic acid synthase (SYN) from Mycobacterium lufu (DDS sensitive); conditions: read-out: I50
Candida albicans [7] = assay: Inhibitory effect on Candida albicans wild type YEM30 Strain; assay type: functional
Procedure, shortened: (§2)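 MICs were determined by serial dilution in RPMI medium. MIC is the lowest concentration giving culture turbidity ≤20% of the control culture.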

Candida albicans [8] = assay: Inhibitory effect on Candida albicans wild type YEM14 Strain; assay type: functional; procedure, shortened: as §2
Candida albicans [9] = assay: Inhibitory effect on Candida albicans YEM13 BENup Strain; assay type: functional; procedure, shortened: as §2
Candida albicans [10] = assay: Inhibitory effect on Candida albicans YEM27 quad deletion Strain; assay type: functional; procedure, shortened: as §2
Nakaseomyces glabratus [11] = assay: Inhibitory effect on Candida glabrata YEM88 CgCDR1 CgCDR2up Strain; assay type: functional
Procedure, shortened: (§3)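 For C. glabrata strains, MICs were determined by serial dilution in RPMI medium and read after 48 h. MIC is the lowest concentration giving turbidity ≤20% of the control culture.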

Nakaseomyces glabratus [12] = assay: Inhibitory effect on Candida glabrata YEM216 pCDR1pCDR2pBEN YEM75 WT Strain; assay type: functional; procedure, shortened: as §3
Candida albicans [13] = assay: Inhibitory effect on Candida albicans YEM12 Strain; assay type: functional; procedure, shortened: as §2
Nakaseomyces glabratus [14] = assay: Inhibitory effect on Candida glabrata YEM75 WT Strain; assay type: functional; procedure, shortened: as §3
Candida albicans [15] = assay: Inhibitory effect on Candida albicans YEM15 CDR1CDR2up Strain; assay type: functional; procedure, shortened: as §2
[16] = Inhibitory activity against dihydropteroic acid synthase (SYN) from candida albicans; conditions: read-out: I50
Procedure, shortened: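 Partially purified SYN extract was prepared from C. albicans ATCC 11651 and incubated with sulfones at pH 8.4. Periodic samples were quenched with trichloroacetic acid, and folate formed was quantified by bioassay with folate-requiring Streptococcus faecium. I50 is the concentration giving a 50% decrease in dihydropteroic acid production versus the uninhibited control.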

[17] = target: T4, Dihydropteroate synthetase, putative (Plasmodium berghei str. ANKA) (UniProt A0A113T0T6); assay: as §1
T4 sequence (whole entry): T3 sequence (A0A113T0T6 whole entry)

[18] = target: Dihydrofolate reductase (Mycobacterium lufu); assay: Inhibitory activity against cell free dihydrofolate reductase (DHFR) from Mycobacterium lufu

IC50 (Dihydrofolate reductase [1]): 0.047 µM | IC50 (Dihydrofolate reductase [2]): 3.64 µM
SMILES: Nc1ncc(Cc2ccc(OCCCCN3C(=O)c4ccccc4C3=O)cc2)c(N)n1

SMILES: CC(=O)Nc1ccc(S(=O)(=O)c2ccc(N)cc2)cc1 [MONO-N-ACETYL DAPSONE]
IC50 [3]: 4.05 µM | IC50 [4]: 33.3 µM | IC50 [5]: 75.7 µM | IC50 [6]: 7.01 µM

IC50 (Dihydrofolate reductase [1]): 0.73 µM | IC50 (Dihydrofolate reductase [2]): 3.53 µM
SMILES: Nc1ncc(OCc2ccccc2Cl)c(N)n1

IC50 (Dihydrofolate reductase [1]): 1.39 µM | IC50 (Dihydrofolate reductase [2]): 5.9 µM
SMILES: Nc1ncc(NCc2cccc3ccccc23)c(N)n1

IC50 (Dihydrofolate reductase [1]): 0.49 µM | IC50 (Dihydrofolate reductase [2]): 2.82 µM
SMILES: Nc1ncc(OCc2ccc(Br)c3ccccc23)c(N)n1

IC50 (Dihydrofolate reductase [1]): 30.9 µM | I50 (Dihydrofolate reductase [2]): 110.6 uM l-1
SMILES: Nc1ncc(CSc2ccc3ccccc3c2)c(N)n1

IC50 (Dihydrofolate reductase [1]): 13.9 µM | IC50 (Dihydrofolate reductase [2]): 49.8 µM
SMILES: Nc1ncc(NCc2cccc(Cl)c2)c(N)n1

IC50 (Dihydrofolate reductase [1]): 0.435 µM | IC50 (Dihydrofolate reductase [2]): 4.43 µM
SMILES: Cc1ccc(S(=O)(=O)NCCCOc2ccc(COc3cnc(N)nc3N)cc2)cc1

MIC (Candida albicans [7]): > 64 µg/mL | MIC (Candida albicans [8]): > 64 µg/mL | MIC (Candida albicans [9]): > 64 µg/mL | IC50 (Dihydrofolate reductase [1]): 0.061 µM | MIC (Candida albicans [10]): > 64 µg/mL | MIC (Nakaseomyces glabratus [11]): > 64 µg/mL | IC50 (Dihydrofolate reductase [2]): 1.76 µM | MIC (Nakaseomyces glabratus [12]): > 64 µg/mL | MIC (Candida albicans [13]): > 64 µg/mL | MIC (Nakaseomyces glabratus [14]): > 64 µg/mL | MIC (Candida albicans [15]): > 64 µg/mL
SMILES: COc1ccc(Cc2cnc(N)nc2N)cc1OCCCCN1C(=O)c2ccccc2C1=O

IC50 (Dihydrofolate reductase [1]): 1.85 µM | IC50 (Dihydrofolate reductase [2]): 3.36 µM
SMILES: Cc1nc(N)nc(N)c1Cc1ccccc1

IC50 (Dihydrofolate reductase [1]): 6.63 µM | IC50 (Dihydrofolate reductase [2]): 71.5 µM
SMILES: Nc1ncc(NCc2ccccc2Cl)c(N)n1

SMILES: COC(=O)c1ccc(S(=O)(=O)c2ccc(N)cc2)cc1
IC50 [3]: 13.8 µM | IC50 [4]: 147 µM | IC50 [5]: 149 µM | IC50 [6]: 11.8 µM

SMILES: Nc1ccc(S(=O)(=O)c2ccc(NCC(=O)O)cc2)cc1 [ACEDIASULFONE]
IC50 [3]: 0.82 µM | IC50 [16]: 1.22 µM | IC50 [4]: 17.8 µM | IC50 [5]: 37.1 µM | IC50 [6]: 0.87 µM

IC50 (Dihydrofolate reductase [1]): 1.34 µM | IC50 (Dihydrofolate reductase [2]): 4.58 µM
SMILES: Cc1nc(N)nc(N)c1OCc1ccc(Cl)c(Cl)c1

SMILES: Cc1ccc(S(=O)(=O)c2ccc(N)cc2)cc1
IC50 [3]: 5.92 µM | IC50 [16]: 10.1 µM | IC50 [4]: 48 µM | IC50 [5]: 89.9 µM | IC50 [6]: 8.08 µM

IC50 (Dihydrofolate reductase [1]): 26.1 µM | IC50 (Dihydrofolate reductase [2]): 99.7 µM
SMILES: COc1ccc(COc2cnc(N)nc2N)cc1

IC50 (Dihydrofolate reductase [1]): 35.4 µM | I50 (Dihydrofolate reductase [2]): 315.3 uM l-1
SMILES: COc1ccc(CCc2cnc(N)nc2N)cc1OC

SMILES: NNC(=O)c1ccc(S(=O)(=O)c2ccc(N)cc2)cc1
IC50 [3]: 9.6 µM | I50 [17]: 76.5 µM | IC50 [5]: 155 µM | IC50 [6]: 12.7 µM

IC50 (Dihydrofolate reductase [1]): 5.72 µM | I50 (Dihydrofolate reductase [2]): 130.6 uM l-1
SMILES: Nc1ncc(/C=C/c2ccccc2)c(N)n1

SMILES: COC(=O)CNc1ccc(S(=O)(=O)c2ccc(N)cc2)cc1
IC50 [3]: 2.63 µM | IC50 [16]: 1.33 µM | IC50 [5]: 101 µM | IC50 [6]: 2.24 µM

IC50 (Dihydrofolate reductase [1]): 59.4 µM | I50 (Dihydrofolate reductase [2]): 133.1 uM l-1
SMILES: Nc1ncc(CNc2ccccc2)c(N)n1

IC50 (Dihydrofolate reductase [1]): 3.37 µM | IC50 (Dihydrofolate reductase [2]): 39.9 µM
SMILES: Nc1ncc(CCc2ccccc2)c(N)n1

MIC (Candida albicans [7]): > 64 µg/mL | MIC (Candida albicans [8]): > 64 µg/mL | MIC (Candida albicans [9]): > 64 µg/mL | IC50 (Dihydrofolate reductase [1]): 0.031 µM | MIC (Candida albicans [10]): > 64 µg/mL | MIC (Nakaseomyces glabratus [11]): > 64 µg/mL | IC50 (Dihydrofolate reductase [2]): 1.81 µM | MIC (Nakaseomyces glabratus [12]): > 64 µg/mL | MIC (Candida albicans [13]): > 64 µg/mL | MIC (Nakaseomyces glabratus [14]): > 64 µg/mL | MIC (Candida albicans [15]): > 64 µg/mL
SMILES: COc1cc(Cc2cnc(N)nc2N)ccc1OCCCCN1C(=O)c2ccccc2C1=O

IC50 (Dihydrofolate reductase [1]): 7.94 µM | IC50 (Dihydrofolate reductase [2]): 58.2 µM | I50 [18]: 105 uM l-1
SMILES: Nc1ncc(NCc2ccccc2)c(N)n1

IC50 (Dihydrofolate reductase [1]): 2.81 µM | IC50 (Dihydrofolate reductase [2]): 39.4 µM
SMILES: Nc1ncc(OCc2ccc(OCc3ccccc3)cc2)c(N)n1

IC50 (Dihydrofolate reductase [1]): 4.77 µM | IC50 (Dihydrofolate reductase [2]): 61.2 µM
SMILES: Nc1ncc(Cc2ccc3ccccc3c2)c(N)n1

SMILES: COc1ccc(S(=O)(=O)c2ccc(N)cc2)cc1
IC50 [3]: 9.33 µM | IC50 [16]: 9.05 µM | IC50 [5]: 128 µM | IC50 [6]: 7.55 µM
